Columns and labels:
[1] = CC50/EC50 ratio expressed as selectivity index(SI); format: functional
Summary of the method: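 Ratio of two MT-4 values from this work. CC50 is the concentration that reduces the viability of mock-infected MT-4 cells by 50%. EC50 is the concentration giving 50% protection of HIV-1-infected MT-4 cells against virus cytopathic effect. Both are means (± standard deviation or range) of at least two separate experiments.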

MT4 [2] = experiment: Concentration of compound required to reduce the viability of mock infected MT-4 cells against HIV-1 by 50%; format: functional; conditions: Homo sapiens
Summary of the method: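 Mock-infected MT-4 cells were exposed to the compound, and viability was measured. CC50 is the concentration that lowers the viability of these uninfected cells by 50%. Values are means (± standard deviation or range) from at least two separate experiments.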

MT4 [3] = experiment: Concentration of compound required to achieve 50% protection of MT-4 cells against HIV-1 virus induced cytopathic effect; format: functional, cell-based; conditions: Homo sapiens
Summary of the method: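 HIV-1-infected MT-4 cells, scored for protection against virus-induced cytopathic effect. EC50 is the concentration protecting 50% of cells, given as the mean (± standard deviation or range) of at least two separate experiments.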

| Compound | Ratio [1] | CC50 (MT4 [2]) [µM] | EC50 (MT4 [3]) [µM] |
| --- | --- | --- | --- |
| Cc1c(Sc2ccccc2)n(COCCN=[N+]=[N-])c(=O)[nH]c1=O | 32 | 186 | 5.8 |
| Cc1c(Sc2ccccc2)n(COCCO)c(=O)[nH]c1=O [HEPT] | > 77 | > 500 | 6.5 |
| Cc1c(Sc2ccccc2)n(COCCF)c(=O)[nH]c1=O | 190 | 209 | 1.1 |
| CCOCn1c(Sc2ccccc2)c(CC)c(=O)[nH]c1=O | 8500 | 161 | 0.019 |
| CCc1c(Sc2ccccc2)n(COCCO)c(=O)[nH]c1=O | – | – | 0.12 |
| Cc1c(Sc2ccccc2)n(COCc2ccccc2)c(=O)[nH]c1=O | 1080 | 95 | 0.088 |
| COCCOCn1c(Sc2ccccc2)c(C)c(=O)[nH]c1=O | 34 | 299 | 8.7 |
| Cc1cn([C@H]2C[C@H](N=[N+]=[N-])[C@@H](CO)O2)c(=O)[nH]c1=O [ZIDOVUDINE] | 2600 | – | 0.003 |
| Cc1c(Sc2ccccc2)n(COCCOCc2ccccc2)c(=O)[nH]c1=O | < 2.3 | 45 | > 20 |
| CCc1c(Sc2ccccc2)n(COCc2ccccc2)c(=O)[nH]c1=O | 5800 | 34 | 0.0059 |
| Cc1c(Sc2ccccc2)n(COCCCl)c(=O)[nH]c1=O | 131 | 196 | 1.5 |
| CCOCn1c(Sc2ccccc2)c(C)c(=O)[nH]c1=O | 700 | 231 | 0.33 |

Reference: ChEMBL document CHEMBL1125681, “Specific anti-HIV-1 "acyclonucleosides" which cannot be phosphorylated: synthesis of some deoxy analogues of 1-[(2-hydroxyethoxy)methyl]-6-(phenylthio)thymine” (J Med Chem, 1991)
